From ChEMBL document CHEMBL3124843, “Synthesis, cytostatic, antimicrobial, and anti-HCV activity of 6-substituted 7-(het)aryl-7-deazapurine ribonucleosides” (J Med Chem, 2014)
Calls of active or inactive are those of the source. The rule behind the calls is not given here.

Key:
[1] = Cytotoxicity against human HuH7 cells infected with Hepatitis C virus subtype 2a; assay type: cell-based, Huh-7
Hepatitis C virus [2] = assay: Antiviral activity against Hepatitis C virus subtype 2a infected in human HuH7 cells; assay type: functional, organism-based, Hepacivirus hominis; details: genotype 2a, Huh-7
[3] = Cytotoxicity against human HuH7 cells infected with Hepatitis C virus subtype 1b; assay type: cell-based, Huh-7
Hepatitis C virus [4] = assay: Antiviral activity against Hepatitis C virus subtype 1b infected in human HuH7 cells; assay type: functional, organism-based, Hepacivirus hominis; details: genotype 1b, Huh-7
Candida tropicalis = assay: Antifungal activity against Candida tropicalis after 48 hrs; assay type: functional, organism-based
Pichia kudriavzevii = assay: Antifungal activity against Candida crusei after 48 hrs; assay type: functional, organism-based
Candida parapsilosis = assay: Antifungal activity against Candida parapsilosis after 48 hrs; assay type: functional, organism-based
Candida albicans = assay: Antifungal activity against Candida albicans after 48 hrs; assay type: functional, organism-based
Pseudomonas aeruginosa [5] = assay: Antibacterial activity against multi-resistant Pseudomonas aeruginosa A/16575 after 24 hrs; assay type: functional, organism-based
Escherichia coli [6] = assay: Antibacterial activity against multi-resistant Escherichia coli C/16702 after 24 hrs; assay type: functional, organism-based
[7] = system: Staphylococcus haemolyticus; assay: Antibacterial activity against methicillin-resistant Staphylococcus haemolyticus A/16568 after 24 hrs; assay type: functional, organism-based
Staphylococcus aureus [8] = assay: Antibacterial activity against methicillin-resistant Staphylococcus aureus MRSA 4591 after 24 hrs; assay type: functional, organism-based
Pseudomonas aeruginosa [9] = assay: Antibacterial activity against Pseudomonas aeruginosa CCM 3955 after 24 hrs; assay type: functional, organism-based
Escherichia coli [10] = assay: Antibacterial activity against Escherichia coli CCM 3954 after 24 hrs; assay type: functional, organism-based
Staphylococcus aureus [11] = assay: Antibacterial activity against Staphylococcus aureus CCM 3953 after 24 hrs; assay type: functional, organism-based
Enterococcus faecalis = assay: Antibacterial activity against Enterococcus faecalis CCM 4224 after 24 hrs; assay type: functional, organism-based
[12] = Antiproliferative activity against human HeLaS3 cells after 72 hrs by XTT assay; assay type: functional, cell-based; details: HeLa S3, 72 h
Method in brief: (§1)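 Antiproliferative test on HL-60 promyelocytic leukemia and HeLa S3 cervical carcinoma cells growing in liquid suspension.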

HL-60 = assay: Antiproliferative activity against human HL60 cells after 72 hrs by XTT assay; assay type: functional, cell-based; details: HL-60, 72 h; method in brief: as §1
HepG2 = assay: Antiproliferative activity against human HepG2 cells after 72 hrs by XTT assay; assay type: functional, cell-based; details: HepG2, 72 h
MRC5 = assay: Cytostatic activity against human MRC5 cells after 72 hrs by MTT assay; assay type: ADME, cell-based; details: MRC5, 72 h
Method in brief: (§2)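 IC50 is the concentration that cuts cell growth by 50%, read by quantitative metabolic MTT staining after a 3-day treatment. The resistant sublines were made by raising the concentration of the cytotoxic drug step by step. CEM-DNR-bulk (daunorubicin-selected) stably overexpresses mrp-1. K562-TAX (paclitaxel-selected) expresses only mdr-1. HCT116p53−/− carries null p53 alleles. BJ and MRC-5 are nonmalignant fibroblasts.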

BJ = assay: Cytostatic activity against human BJ cells after 72 hrs by MTT assay; assay type: ADME, cell-based; method in brief: as §2
HCT-116 [13] = assay: Cytostatic activity against p53-deficient human HCT116 cells after 72 hrs by MTT assay; assay type: functional, cell-based; details: HCT-116, 72 h; method in brief: as §2
HCT-116 [14] = assay: Cytostatic activity against human HCT116 cells after 72 hrs by MTT assay; assay type: functional, cell-based; details: HCT-116, 72 h; method in brief: as §2
A549 = assay: Cytostatic activity against human A549 cells after 72 hrs by MTT assay; assay type: functional, cell-based; details: A549, 72 h; method in brief: as §2
K562 [15] = assay: Cytostatic activity against paclitaxel-resistant human K562 cells after 72 hrs by MTT assay; assay type: functional, cell-based; details: K562, 72 h; method in brief: as §2
K562 [16] = assay: Cytostatic activity against human K562 cells after 72 hrs by MTT assay; assay type: functional, cell-based; details: K562, 72 h; method in brief: as §2
[17] = Cytostatic activity against human CEM-DNR-bulk cells after 72 hrs by MTT assay; assay type: functional, cell-based; method in brief: as §2
CCRF-CEM = assay: Cytostatic activity against human CCRF-CEM cells after 72 hrs by MTT assay; assay type: functional, cell-based; method in brief: as §2

| Structure (SMILES) | CC50 [1] [µM] | EC50 (Hepatitis C virus [2]) [µM] | CC50 [3] [µM] | EC50 (Hepatitis C virus [4]) [µM] | Activity (Candida tropicalis) | Activity (Pichia kudriavzevii) | Activity (Candida parapsilosis) | Activity (Candida albicans) | Activity (Pseudomonas aeruginosa [5]) | Activity (Escherichia coli [6]) | Activity [7] | Activity (Staphylococcus aureus [8]) | Activity (Pseudomonas aeruginosa [9]) | Activity (Escherichia coli [10]) | Activity (Staphylococcus aureus [11]) | Activity (Enterococcus faecalis) | IC50 [12] [µM] | IC50 (HL-60) [µM] | IC50 (HepG2) [µM] | IC50 (MRC5) [µM] | further results |
| --- | --- | --- | --- | --- | --- | --- | --- | --- | --- | --- | --- | --- | --- | --- | --- | --- | --- | --- | --- | --- | --- |
| Cc1ncnc2c1c(I)cn2[C@@H]1O[C@H](CO)[C@@H](O)[C@H]1O | 13.8 | 8.75 | 20.9 | 2.16 | inactive | inactive | inactive | inactive | inactive | inactive | inactive | inactive | inactive | inactive | inactive | inactive | 4.08 | 2.65 | 3.46 | 13.3 | IC50 (BJ): > 100 µM; IC50 (HCT-116 [13]): 7.57 µM; IC50 (HCT-116 [14]): 4.72 µM; IC50 (A549): 12.2 µM; IC50 (K562 [15]): > 20 µM; IC50 (K562 [16]): 17.8 µM; IC50 [17]: 12.6 µM; IC50 (CCRF-CEM): 5.48 µM |
| Cc1nc(N)c2c(I)cn([C@@H]3O[C@H](CO)[C@@H](O)[C@H]3O)c2n1 | > 44 | > 44 | > 44 | 2.45 | inactive | inactive | inactive | inactive | inactive | inactive | inactive | inactive | inactive | inactive | inactive | inactive | 4.18 | 2.05 | 6.31 | 85.8 | IC50 (BJ): 24.6 µM; IC50 (HCT-116 [13]): > 20 µM; IC50 (HCT-116 [14]): > 20 µM; IC50 (A549): 12.1 µM; IC50 (K562 [15]): 1.11 µM; IC50 (K562 [16]): 5.12 µM; IC50 [17]: 3.48 µM; IC50 (CCRF-CEM): 9.03 µM |
| Cc1nc(N)c2ccn([C@@H]3O[C@H](CO)[C@@H](O)[C@H]3O)c2n1 | > 44 | > 44 | > 44 | > 44 | inactive | inactive | inactive | inactive | inactive | inactive | inactive | inactive | inactive | inactive | inactive | inactive | > 20 | > 20 | > 20 | > 100 | IC50 (BJ): > 100 µM; IC50 (HCT-116 [13]): > 20 µM; IC50 (HCT-116 [14]): > 20 µM; IC50 (A549): > 100 µM; IC50 (K562 [15]): > 20 µM; IC50 (K562 [16]): > 20 µM; IC50 [17]: > 20 µM; IC50 (CCRF-CEM): > 20 µM |
| Cc1ncnc2c1c(-c1cccs1)cn2[C@@H]1O[C@H](CO)[C@@H](O)[C@H]1O | > 44 | > 44 | > 44 | 6.67 | inactive | inactive | inactive | inactive | inactive | inactive | inactive | inactive | inactive | inactive | inactive | inactive | > 15 | 5.73 | > 15 | > 100 | IC50 (BJ): > 100 µM; IC50 (HCT-116 [13]): > 20 µM; IC50 (HCT-116 [14]): > 20 µM; IC50 (A549): > 20 µM; IC50 (K562 [15]): > 20 µM; IC50 (K562 [16]): > 20 µM; IC50 [17]: > 20 µM; IC50 (CCRF-CEM): > 20 µM |
| Cc1ncnc2c1c(-c1ccco1)cn2[C@@H]1O[C@H](CO)[C@@H](O)[C@H]1O | 43.6 | 0.15 | 6.62 | 0.07 | inactive | inactive | inactive | inactive | inactive | inactive | inactive | inactive | inactive | inactive | inactive | inactive | 1.33 | 0.21 | 0.3 | 0.61 | IC50 (BJ): 0.07 µM; IC50 (HCT-116 [13]): 0.04 µM; IC50 (HCT-116 [14]): 0.04 µM; IC50 (A549): 0.11 µM; IC50 (K562 [15]): 0.11 µM; IC50 (K562 [16]): 0.04 µM; IC50 [17]: 0.07 µM; IC50 (CCRF-CEM): 0.04 µM |
